Measurements as given in PMC2630402 (Journal of medicinal chemistry, 2008).
Where two headings read alike, the source gives them in different places.

Assays:
[1] = system: αvβ6-positive (DX3puroβ6) tumor; conditions: DX3puroβ6 xenograft, 1 hour after injection, n = 3/tracer; data for 1 taken from ref 8; cited from earlier work
[2] = system: αvβ6-positive (DX3puroβ6) tumor; test: Biodistribution in mice bearing paired αvβ6-positive; assay type: in vivo, male athymic nude mice; conditions: for uptake in the αvβ6-positive tumor: DX3puroβ6 xenograft, 1 hour after injection; for uptake in the αvβ6-positive tumor / level of activity in the urine: n = 3/tracer; for level of activity in the urine: male athymic nude mice
Procedure, shortened: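 Test compounds were 18F-labeled αvβ6-targeting peptides carrying different prosthetic groups. Radioactivity in healthy tissues and in both tumors was measured 1 h after injection and expressed as % ID/g, the percent of injected radioactive dose per gram of tissue. There were 3 mice per tracer.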

Question: Which “uptake in the αvβ6-positive tumor” value [1] does the source give for [^18F]FBA-A20FDMV2 [compound 1] here?
Answer: 0.66 ± 0.09 % ID/g

Question: Which results are given for [^18F]FPA-A20FDMV2 [compound 2]?
Answer: uptake in the αvβ6-positive tumor [2]: 1.18 ± 0.28 % ID/g; level of activity in the urine ([2]; biodistribution, 1 h p.i.): 311 ± 133 % ID/g

Question: For [^18F]FC5-A20FDMV2 [compound 3], which “uptake in the αvβ6-positive tumor” value [2] is on record?
Answer: 1.01±0.09 % ID/g

Question: And the “levels of radioactivity in the kidneys and the liver” value ([2]; biodistribution, 1 h p.i., compared with 1 and 2)?
Answer: moderately increased

Question: What about the “level of activity in the urine” value ([2]; biodistribution, 1 h p.i.) of the same substance?
Answer: 501 ± 332 % ID/g
